Reference: ChEMBL document CHEMBL1142148, “Antibiotic susceptibility profile of bifidobacteria as affected by oxgall, acid, and hydrogen peroxide stress” (2007)
In brackets after ≈: the same amount, converted by molar mass.

Assays:
Bifidobacterium longum [1] = experiment: Antimicrobial activity against Bifidobacterium longum ATCC 15708; type: functional
In short: (§1)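 Broth microdilution in MRS plus 0.05% L-cysteine-HCl. Mid-log culture adjusted to OD650 0.1, giving about 2.5 × 10^4 to 5.0 × 10^4 CFU/well, then added to twofold serial dilutions of agent. Plates incubated anaerobically at 37°C for 18 h and read at OD650. MIC is the lowest concentration matching the uninoculated blank OD, taken as the median of four repeats.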

Bifidobacterium breve [2] = experiment: Antimicrobial activity against Bifidobacterium breve R0070; type: functional; in short: as §1
Bifidobacterium bifidum [3] = experiment: Antimicrobial activity against 90 mins oxgall-stressed Bifidobacterium bifidum ATCC 15696 after 18 hrs; type: functional
In short: (§2)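 Cells pelleted from mid-log MRS culture and resuspended in MRS (initial pH 6.5) with 0.3% (wt/vol) oxgall for 90 min anaerobically at 37°C. They were then regrown in MRS pH 6.5 for 24 h (footnote: 18 h) anaerobically and tested for MIC by the same broth microdilution assay. Median of four repetitions.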

Bifidobacterium bifidum [4] = experiment: Antimicrobial activity against 90 mins hydrogen peroxide-stressed Bifidobacterium bifidum R0071 after 18 hrs; type: functional
In short: (§3)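 Stress applied for 90 min at 37°C under anaerobic conditions, using MRS (initial pH 6.5) containing H2O2 at each strain's own inhibitory concentration. The H2O2 level was set beforehand by microplate tolerance testing. Challenged cells were regrown in MRS for 24 h (footnote: 18 h) before MIC testing by broth microdilution. Median of four repetitions.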

[5] = Antimicrobial activity against 90 mins oxgall-stressed Bifidobacterium infantis ATCC 15697 after 18 hrs; type: functional, Bifidobacterium longum subsp. infantis; conditions: Bifidobacterium longum; in short: as §2
[6] = system: Bifidobacterium pseudolongum; experiment: Antimicrobial activity against 90 mins oxgall-stressed Bifidobacterium pseudolongum ATCC 25562 after 18 hrs; type: functional; in short: as §2
Bifidobacterium longum [7] = experiment: Antimicrobial activity against 90 mins oxgall-stressed Bifidobacterium longum ATCC 15707 after 18 hrs; type: functional; in short: as §2
Bifidobacterium breve [8] = experiment: Antimicrobial activity against 90 mins hydrogen peroxide-stressed Bifidobacterium breve R0070 after 18 hrs; type: functional; in short: as §3
[9] = system: Bifidobacterium pseudolongum; experiment: Antimicrobial activity against Bifidobacterium pseudolongum ATCC 25562; type: functional; in short: as §1
Bifidobacterium longum [10] = experiment: Antimicrobial activity against Bifidobacterium longum ATCC 15707; type: functional; in short: as §1
Bifidobacterium breve [11] = experiment: Antimicrobial activity against 90 mins hydrogen peroxide-stressed Bifidobacterium breve ATCC 15700 after 18 hrs; type: functional; in short: as §3
Bifidobacterium animalis [12] = experiment: Antimicrobial activity against Bifidobacterium animalis ATCC 27536; type: functional; in short: as §1
Bifidobacterium breve [13] = experiment: Antimicrobial activity against Bifidobacterium breve ATCC 15700; type: functional; in short: as §1
Bifidobacterium longum [14] = experiment: Antimicrobial activity against 60 min 1 M HCl-stressed Bifidobacterium longum ATCC 15707 after 18 hrs; type: functional
In short: (§4)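 Mid-log MRS culture pelleted and resuspended in MRS broth brought to pH 2.0 with 1 M HCl, held anaerobically at 37°C for 60 min, then subcultured in MRS (pH 6.5) for 24 h anaerobically before MIC testing by broth microdilution (as for unstressed cells). Table footnote gives 18 h anaerobic regrowth after the stress. MIC is the median of four repetitions.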

Bifidobacterium longum [15] = experiment: Antimicrobial activity against 90 mins hydrogen peroxide-stressed Bifidobacterium longum ATCC 15708 after 18 hrs; type: functional; in short: as §3
Bifidobacterium breve [16] = experiment: Antimicrobial activity against 90 mins oxgall-stressed Bifidobacterium breve R0070 after 18 hrs; type: functional; in short: as §2
Bifidobacterium longum [17] = experiment: Antimicrobial activity against 90 mins hydrogen peroxide-stressed Bifidobacterium longum ATCC 15707 after 18 hrs; type: functional; in short: as §3
Bifidobacterium longum [18] = experiment: Antimicrobial activity against 60 min 1 M HCl-stressed Bifidobacterium longum P/N 601377 after 18 hrs; type: functional; in short: as §4
Bifidobacterium animalis [19] = experiment: Antimicrobial activity against 90 mins oxgall-stressed Bifidobacterium animalis ATCC 27536 after 18 hrs; type: functional; in short: as §2
Bifidobacterium longum [20] = experiment: Antimicrobial activity against 60 min 1 M HCl-stressed Bifidobacterium longum R0175 after 18 hrs; type: functional; in short: as §4
[21] = system: Bifidobacterium thermophilum; experiment: Antimicrobial activity against 90 mins oxgall-stressed Bifidobacterium thermophilum ATCC 25866 after 18 hrs; type: functional; in short: as §2
Bifidobacterium bifidum [22] = experiment: Antimicrobial activity against 60 min 1 M HCl-stressed Bifidobacterium bifidum BB12 after 18 hrs; type: functional; in short: as §4
Bifidobacterium bifidum [23] = experiment: Antimicrobial activity against 90 mins oxgall-stressed Bifidobacterium bifidum R0071 after 18 hrs; type: functional; in short: as §2
Bifidobacterium longum [24] = experiment: Antimicrobial activity against 90 mins oxgall-stressed Bifidobacterium longum P/N 601377 after 18 hrs; type: functional; in short: as §2
Bifidobacterium bifidum [25] = experiment: Antimicrobial activity against 60 min 1 M HCl-stressed Bifidobacterium bifidum R0071 after 18 hrs; type: functional; in short: as §4
Bifidobacterium longum [26] = experiment: Antimicrobial activity against 90 mins oxgall-stressed Bifidobacterium longum ATCC 15708 after 18 hrs; type: functional; in short: as §2
Bifidobacterium longum [27] = experiment: Antimicrobial activity against 90 mins hydrogen peroxide-stressed Bifidobacterium longum R0175 after 18 hrs; type: functional; in short: as §3
[28] = Antimicrobial activity against Bifidobacterium infantis ATCC 15697; type: functional, Bifidobacterium longum subsp. infantis; conditions: Bifidobacterium longum; in short: as §1
Bifidobacterium longum [29] = experiment: Antimicrobial activity against 90 mins hydrogen peroxide-stressed Bifidobacterium longum P/N 601377 after 18 hrs; type: functional; in short: as §3
Bifidobacterium bifidum [30] = experiment: Antimicrobial activity against 90 mins hydrogen peroxide-stressed Bifidobacterium bifidum BB12 after 18 hrs; type: functional; in short: as §3
Bifidobacterium bifidum [31] = experiment: Antimicrobial activity against Bifidobacterium bifidum ATCC 15696; type: functional; in short: as §1
[32] = system: Bifidobacterium pseudolongum; experiment: Antimicrobial activity against 60 min 1 M HCl-stressed Bifidobacterium pseudolongum ATCC 25562 after 18 hrs; type: functional; in short: as §4
[33] = system: Bifidobacterium thermophilum; experiment: Antimicrobial activity against Bifidobacterium thermophilum ATCC 25866; type: functional; in short: as §1
Bifidobacterium animalis [34] = experiment: Antimicrobial activity against 60 min 1 M HCl-stressed Bifidobacterium animalis ATCC 27536 after 18 hrs; type: functional; in short: as §4
Bifidobacterium longum [35] = experiment: Antimicrobial activity against Bifidobacterium longum R0175; type: functional; in short: as §1
Bifidobacterium bifidum [36] = experiment: Antimicrobial activity against 90 mins oxgall-stressed Bifidobacterium bifidum BB12 after 18 hrs; type: functional; in short: as §2
Bifidobacterium bifidum [37] = experiment: Antimicrobial activity against Bifidobacterium bifidum R0071; type: functional; in short: as §1
Bifidobacterium breve [38] = experiment: Antimicrobial activity against 60 min 1 M HCl-stressed Bifidobacterium breve ATCC 15700 after 18 hrs; type: functional; in short: as §4
[39] = Antimicrobial activity against 60 min 1 M HCl-stressed Bifidobacterium infantis ATCC 15697 after 18 hrs; type: functional, Bifidobacterium longum subsp. infantis; conditions: Bifidobacterium longum; in short: as §4
Bifidobacterium breve [40] = experiment: Antimicrobial activity against 90 mins oxgall-stressed Bifidobacterium breve ATCC 15700 after 18 hrs; type: functional; in short: as §2
[41] = system: Bifidobacterium thermophilum; experiment: Antimicrobial activity against 90 mins hydrogen peroxide-stressed Bifidobacterium thermophilum ATCC 25866 after 18 hrs; type: functional; in short: as §3
Bifidobacterium longum [42] = experiment: Antimicrobial activity against 90 mins oxgall-stressed Bifidobacterium longum R0175 after 18 hrs; type: functional; in short: as §2
[43] = system: Bifidobacterium thermophilum; experiment: Antimicrobial activity against 60 min 1 M HCl-stressed Bifidobacterium thermophilum ATCC 25866 after 18 hrs; type: functional; in short: as §4
Bifidobacterium longum [44] = experiment: Antimicrobial activity against Bifidobacterium longum P/N 601377; type: functional; in short: as §1
Bifidobacterium animalis [45] = experiment: Antimicrobial activity against 90 mins hydrogen peroxide-stressed Bifidobacterium animalis ATCC 27536 after 18 hrs; type: functional; in short: as §3
Bifidobacterium bifidum [46] = experiment: Antimicrobial activity against Bifidobacterium bifidum BB12; type: functional; in short: as §1
Bifidobacterium breve [47] = experiment: Antimicrobial activity against 60 min 1 M HCl-stressed Bifidobacterium breve R0070 after 18 hrs; type: functional; in short: as §4

## CC[C@H]1OC(=O)[C@H](C)[C@@H](O[C@H]2C[C@@](C)(OC)[C@@H](O)[C@H](C)O2)[C@H](C)[C@@H](O[C@@H]2O[C@H](C)C[C@H](N(C)C)[C@H]2O)[C@](C)(O)C[C@@H](C)C(=O)[C@H](C)[C@@H](O)[C@]1(C)O [ERYTHROMYCIN]
Bifidobacterium longum [1]
  MIC: 3.9 µg/mL (≈ 5.31 µM)
Bifidobacterium breve [2]
  MIC: 0.98 µg/mL (≈ 1.34 µM)
Bifidobacterium bifidum [3]
  MIC: 3.9 µg/mL (≈ 5.31 µM)
Bifidobacterium bifidum [4]
  MIC: 500 µg/mL (≈ 681 µM)
[5]
  MIC: 3.9 µg/mL (≈ 5.31 µM)
[6]
  MIC: 3.9 µg/mL (≈ 5.31 µM)
Bifidobacterium longum [7]
  MIC: 3.9 µg/mL (≈ 5.31 µM)
Bifidobacterium breve [8]
  MIC: 0.98 µg/mL (≈ 1.34 µM)
[9]
  MIC: 3.9 µg/mL (≈ 5.31 µM)
Bifidobacterium longum [10]
  MIC: 0.98 µg/mL (≈ 1.34 µM)
Bifidobacterium breve [11]
  MIC: 0.98 µg/mL (≈ 1.34 µM)
Bifidobacterium animalis [12]
  MIC: 3.9 µg/mL (≈ 5.31 µM)
Bifidobacterium breve [13]
  MIC: 1.95 µg/mL (≈ 2.66 µM)
Bifidobacterium longum [14]
  MIC: 0.98 µg/mL (≈ 1.34 µM)
Bifidobacterium longum [15]
  MIC: 0.98 µg/mL (≈ 1.34 µM)
Bifidobacterium breve [16]
  MIC: 0.98 µg/mL (≈ 1.34 µM)
Bifidobacterium longum [17]
  MIC: 0.98 µg/mL (≈ 1.34 µM)
Bifidobacterium longum [18]
  MIC: 0.98 µg/mL (≈ 1.34 µM)
Bifidobacterium animalis [19]
  MIC: 1.9 µg/mL (≈ 2.59 µM)
Bifidobacterium longum [20]
  MIC: 0.98 µg/mL (≈ 1.34 µM)
[21]
  MIC: 3.9 µg/mL (≈ 5.31 µM)
Bifidobacterium bifidum [22]
  MIC: 3.9 µg/mL (≈ 5.31 µM)
Bifidobacterium bifidum [23]
  MIC: 3.9 µg/mL (≈ 5.31 µM)
Bifidobacterium longum [24]
  MIC: 3.9 µg/mL (≈ 5.31 µM)
Bifidobacterium bifidum [25]
  MIC: 0.98 µg/mL (≈ 1.34 µM)
Bifidobacterium longum [26]
  MIC: 1.9 µg/mL (≈ 2.59 µM)
Bifidobacterium longum [27]
  MIC: 0.98 µg/mL (≈ 1.34 µM)
[28]
  MIC: 15.6 µg/mL (≈ 21.3 µM)
Bifidobacterium longum [29]
  MIC: 1.9 µg/mL (≈ 2.59 µM)
Bifidobacterium bifidum [30]
  MIC: 0.98 µg/mL (≈ 1.34 µM)
Bifidobacterium bifidum [31]
  MIC: 7.8 µg/mL (≈ 10.6 µM)
[32]
  MIC: 3.9 µg/mL (≈ 5.31 µM)
[33]
  MIC: 0.98 µg/mL (≈ 1.34 µM)
Bifidobacterium animalis [34]
  MIC: 1.9 µg/mL (≈ 2.59 µM)
Bifidobacterium longum [35]
  MIC: 0.98 µg/mL (≈ 1.34 µM)
Bifidobacterium bifidum [36]
  MIC: 3.9 µg/mL (≈ 5.31 µM)
Bifidobacterium bifidum [37]
  MIC: 1.9 µg/mL (≈ 2.59 µM)
Bifidobacterium breve [38]
  MIC: 3.9 µg/mL (≈ 5.31 µM)
[39]
  MIC: 3.9 µg/mL (≈ 5.31 µM)
Bifidobacterium breve [40]
  MIC: 0.98 µg/mL (≈ 1.34 µM)
[41]
  MIC: 0.98 µg/mL (≈ 1.34 µM)
Bifidobacterium longum [42]
  MIC: 1.9 µg/mL (≈ 2.59 µM)
[43]
  MIC: 0.98 µg/mL (≈ 1.34 µM)
Bifidobacterium longum [44]
  MIC: 0.98 µg/mL (≈ 1.34 µM)
Bifidobacterium animalis [45]
  MIC: 0.98 µg/mL (≈ 1.34 µM)
Bifidobacterium bifidum [46]
  MIC: 15.6 µg/mL (≈ 21.3 µM)
Bifidobacterium breve [47]
  MIC: 0.98 µg/mL (≈ 1.34 µM)
